pIC50: −log10 of the molar value. “And” between values parts separate entries of the source, which are not always exact repeats. Equal entries are not always repeated.
Key:
Mustela putorius furo [1] = test: In vivo antagonism of cisplatin-induced emesis in ferret measured as emetic episodes, twice the dose of 1 mg/kg and in 3 ferrets; assay type: functional
How it was run: (§1)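 Nonfasted castrated male Fitch ferrets (1–1.5 kg) had jugular catheters implanted ≥48 h earlier under anesthesia. Compounds or saline were given iv twice, 5 min before and 90 min after cisplatin (12 mg/kg iv; 12 mg/mL in warm 0.9% saline). Emesis was observed up to 4 h; events within 1 min counted as one episode. Results were given as mean emetic episodes and % protection versus a pooled historical/concurrent control. t test versus saline.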

Canis familiaris [2] = test: In vivo antagonism of cisplatin-induced emesis in dog measured as percentage protection for twice the dose of 0.3 mg/kg in 2 dogs; assay type: functional, Canis lupus familiaris
How it was run: (§2)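 Nonfasted mature male or female beagles were dosed sc twice, 30 min before and 120 min after cisplatin (3 mg/kg iv; 3 mg/mL in warm 0.9% saline, used immediately). Emesis was observed up to 5 h; events within 2 min counted as one episode. Results were given as mean emetic episodes and % protection versus a dynamic control (historical and concurrent saline means pooled). t test versus saline.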

[3] = molecular target: D(2) dopamine receptor (Rattus norvegicus) (UniProt P61169); test: In vivo antagonistic activity against dopamine D2 receptor was measured as catalepsy in rat when administered subcutaneously; assay type: functional, organism-based
D(2) dopamine receptor (Rattus norvegicus), sequence (P61169 whole entry): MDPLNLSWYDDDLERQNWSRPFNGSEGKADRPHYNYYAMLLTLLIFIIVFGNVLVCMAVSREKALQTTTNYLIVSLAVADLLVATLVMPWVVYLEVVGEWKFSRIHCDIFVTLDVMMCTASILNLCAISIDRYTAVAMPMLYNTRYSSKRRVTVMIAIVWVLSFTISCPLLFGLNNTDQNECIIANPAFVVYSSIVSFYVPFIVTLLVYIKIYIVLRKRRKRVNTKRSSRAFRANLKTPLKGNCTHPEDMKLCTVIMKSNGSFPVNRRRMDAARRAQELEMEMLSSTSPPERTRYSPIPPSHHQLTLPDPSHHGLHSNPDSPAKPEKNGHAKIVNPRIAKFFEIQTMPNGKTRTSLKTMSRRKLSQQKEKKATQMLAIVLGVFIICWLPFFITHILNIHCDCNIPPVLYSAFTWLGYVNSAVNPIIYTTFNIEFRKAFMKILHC
How it was run: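 Male Long Evans rats (275 g) received graded sc doses in dilute aqueous HCl (pH 4.5-5.5). They were observed 180 min for catalepsy, scored when the animal stayed stationary ≥15 s on a four-cork template.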

Mustela putorius furo [4] = test: In vivo antagonism of cisplatin-induced emesis in ferret measured as percentage protection for twice the dose of 1 mg/kg and in 3 ferrets; assay type: functional; how it was run: as §1
D(2) dopamine receptor = D(2) dopamine receptor (Rattus norvegicus, UniProt P61169); test: In vitro antagonistic activity against Dopamine receptor D2 was evaluated for the inhibition of [3H]spiperone binding
D(2) dopamine receptor, sequence (P61169 whole entry): as above
How it was run: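 Rat striatal membranes were prepared by differential centrifugation in 50 mM Tris pH 7.4 at 4 °C. Membrane protein (10 mg) was incubated 15 min at 37 °C with 0.1 nM [3H]spiperone and varying competitor concentrations. Buffer: 50 mM Tris HCl pH 7.5, 0.1% ascorbic acid, pargyline, 120 mM NaCl, 5 mM KCl, 2 mM CaCl2, 1 mM MgCl2. (+)-Butaclamol defined nonspecific binding. Bound ligand was collected by filtration and scintillation counted. IC50 by log-logit regression.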

Canis familiaris [5] = test: In vivo antagonism of cisplatin-induced emesis in dog measured as emetic episodes, twice the dose of 0.3 mg/kg in 2 dogs; assay type: functional, Canis lupus familiaris; how it was run: as §2
[6] = molecular target: D(2) dopamine receptor (Rattus norvegicus) (UniProt P61169); test: In vivo antagonism activity against D2 receptor was measured as stereotypy in rat when administered subcutaneously; assay type: functional, organism-based
How it was run: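 Male Long Evans rats (275 g) were dosed sc in dilute aqueous HCl (pH 4.5-5.5) 30 min before apomorphine (1 mg/kg sc).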

[7] = molecular target: D(2) dopamine receptor (Canis lupus familiaris) (UniProt Q9GJU1); test: In vivo antagonism activity against dopamine D2 receptor was measured as emesis in dog when administered subcutaneously; assay type: functional, organism-based
D(2) dopamine receptor (Canis lupus familiaris), sequence (Q9GJU1 whole entry): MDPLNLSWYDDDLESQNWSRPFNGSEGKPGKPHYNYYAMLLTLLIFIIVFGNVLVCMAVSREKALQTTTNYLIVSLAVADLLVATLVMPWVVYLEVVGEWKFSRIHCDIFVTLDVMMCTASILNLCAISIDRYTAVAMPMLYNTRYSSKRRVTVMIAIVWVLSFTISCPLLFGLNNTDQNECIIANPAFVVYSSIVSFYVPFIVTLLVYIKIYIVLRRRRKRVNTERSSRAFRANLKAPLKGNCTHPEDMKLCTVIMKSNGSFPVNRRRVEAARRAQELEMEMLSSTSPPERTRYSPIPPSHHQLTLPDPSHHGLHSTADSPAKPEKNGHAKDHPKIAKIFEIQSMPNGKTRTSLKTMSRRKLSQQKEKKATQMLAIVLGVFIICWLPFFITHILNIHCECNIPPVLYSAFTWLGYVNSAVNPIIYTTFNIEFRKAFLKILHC

Mustela putorius furo [8] = test: In vivo antagonism of cisplatin-induced emesis in ferret measured as emetic episodes, twice the dose of 0.3 mg/kg and in 3 ferrets; assay type: functional; how it was run: as §1
Mustela putorius furo [9] = test: In vivo antagonism of cisplatin-induced emesis in ferret measured as percentage protection for twice the dose of 3 mg/kg and in 3 ferrets; assay type: functional; how it was run: as §1
Mustela putorius furo [10] = test: In vivo antagonism of cisplatin-induced emesis in ferret measured as percentage protection for twice the dose of 0.3 mg/kg and in 3 ferrets; assay type: functional; how it was run: as §1
Mustela putorius furo [11] = test: In vivo antagonism of cisplatin-induced emesis in ferret measured as emetic episodes, twice the dose of 3 mg/kg and in 3 ferrets; assay type: functional; how it was run: as §1
Canis familiaris [12] = test: In vivo antagonism of cisplatin-induced emesis in dog measured as emetic episodes, twice the dose of 1 mg/kg in 2 dogs; assay type: functional, Canis lupus familiaris; how it was run: as §2
Canis familiaris [13] = test: In vivo antagonism of cisplatin-induced emesis in dog measured as percentage protection for twice the dose of 1 mg/kg in 2 dogs; assay type: functional, Canis lupus familiaris; how it was run: as §2

Row | Structure (SMILES) | Emetic episodes (Mustela putorius furo [1]) | Protection (Canis familiaris [2]) | ED50 [3] | Protection (Mustela putorius furo [4]) | pIC50 (D(2) dopamine receptor) | Emetic episodes (Canis familiaris [5]) | ED50 [6] | ED50 [7] | Protection (Mustela putorius furo [9]) | Emetic episodes (Mustela putorius furo [11]) | Emetic episodes (Canis familiaris [12]) | Protection (Canis familiaris [13]) | other results
1 | CCN(CC)CCNC(=O)c1cc(Cl)c(N)cc1OCCC(C)O (centres undefined) | 2 | 32% | > 40 mg/kg | 73% | < 6.00 | 8 | > 40 mg/kg | > 3 mg/kg |  |  |  |  | 
2 | CCCC(=O)COc1cc(N)c(Cl)cc1C(=O)NCCN(CC)CC | 0.7 | 84% | > 40 mg/kg | 90% | < 6.00 | 2 | > 40 mg/kg | > 3 mg/kg |  |  |  |  | 
3 | CCN(CC)CCNC(=O)c1cc(Cl)c(N)cc1OC1CCCC[C@@H]1OC (some centres undefined) | 2.3 |  | > 40 mg/kg | 69% | < 6.00 |  | > 40 mg/kg | > 3 mg/kg | 91% | 0.7 | 10 | 15% | Emetic episodes (Mustela putorius furo [8]): 4.3; Protection (Mustela putorius furo [10]): 42%
4 | CCN(CC)CCNC(=O)c1cc(Cl)c(N)cc1OC1CCCC1=O (centres undefined) | 5.7 |  | > 40 mg/kg | 21% | < 6.00 |  | > 40 mg/kg | > 3 mg/kg |  |  |  | 87% | 
5 | CCC(Oc1cc(N)c(Cl)cc1C(=O)NCCN(CC)CC)C(C)=O (centres undefined) | 2.3 |  | > 40 mg/kg | 68% | < 6.00 | 3 | > 40 mg/kg | > 3 mg/kg |  |  | 0.5 | 96% | 
6 | CCN(CC)CCNC(=O)c1cc(Cl)c(N)cc1OC(C)C(C)O (stereo in doubt; 8g,h) |  |  |  |  | < 6.00 |  |  |  |  |  |  |  | Emetic episodes (Mustela putorius furo [1]; 1 mg/kg): 1.7; Protection (Mustela putorius furo [9]; 3 mg/kg): 80%; Protection (Canis familiaris [2]; 0.3 mg/kg): 96%; Emetic episodes (Mustela putorius furo [11]; 3 mg/kg): 1.3; Protection (Mustela putorius furo [4]; 1 mg/kg): 75%; Emetic episodes (Canis familiaris [5]; 0.3 mg/kg): 0.5
7 | CCN(CC)CCNC(=O)c1cc(Cl)c(N)cc1OCC(=O)C(C)C | 4 | 44% | > 40 mg/kg | 44% | < 6.00 | 3 | > 40 mg/kg | > 3 mg/kg |  |  |  |  | 
8 | CCC(=O)C(C)Oc1cc(N)c(Cl)cc1C(=O)NCCN(CC)CC (centres undefined) | 1.3 | 84% | > 40 mg/kg | 82% | < 6.00 | 2 | > 40 mg/kg | > 3 mg/kg |  |  |  |  | 
9 | CCN(CC)CCNC(=O)c1cc(Cl)c(N)cc1OC1CCCC[C@H]1O (some centres undefined) |  | 64% | > 40 mg/kg |  | < 6.00 | 4.5 | > 40 mg/kg |  | 64% | 2.7 | 0 | 100% | 
10 | CCN(CC)CCNC(=O)c1cc(Cl)c(N)cc1OCC(C)O (centres undefined) | 4.5 | 68% | > 40 mg/kg | 36% | < 6.00 | 3 | > 40 mg/kg | > 3 mg/kg | 86% | 1 | 0 | 100% | 
11 | CCN(CC)CCN1C(=O)c2cc(Cl)c(N)cc2OC(C)=C1C |  | 37% | > 40 mg/kg |  | < 6.00 | 7.5 | > 40 mg/kg | > 3 mg/kg |  |  |  |  | Protection (Mustela putorius furo [10]; 0.3 mg/kg): 95% and 67%
12 | CCC(=O)COc1cc(N)c(Cl)cc1C(=O)NCCN(CC)CC |  |  | > 40 mg/kg |  | < 6.00 | 3 | > 40 mg/kg | > 3 mg/kg | 90% | 0.7 | 0 | 100% | Emetic episodes (Mustela putorius furo [8]): 7.3; Protection (Mustela putorius furo [10]): 0%
13 | CCN(CC)CCNC(=O)c1cc(Cl)c(N)cc1OCCOCCOC | 4.3 |  | > 40 mg/kg | 39% | < 6.00 |  | > 40 mg/kg | > 3 mg/kg | 76% | 1.7 |  |  | 

Reference: ChEMBL document CHEMBL1124174, “Substituted benzamides. 1. Potential nondopaminergic antagonists of chemotherapy-induced nausea and emesis” (J Med Chem, 1988)
